Test results: ChEMBL document CHEMBL1139880, “Potent and selective agonists of human melanocortin receptor 5: cyclic analogues of alpha-melanocyte-stimulating hormone” (J Med Chem, 2007)
Starred links: 1 amine or outer side, 2 acyl side, 3 side chain; linkers in the order of their positions; H or OH if unused. Positions of bridges follow the written chain, without caps; N, C: chain ends. Non-standard residues stand in square brackets, D forms with d. Residues, ends and D or L forms follow the SMILES beside them. X4 = O=C([C@H](CC1CCC(C2CCCCC2)CC1)N[*:1])[*:2]; X3 = O=C([C@H]1CC2CCCCC2N1[*:1])[*:2]; Pip = O=C(O)[C@@H]1CCCCN1; Nle = CCCC[C@H](N)C(=O)O

Key:
Homo sapiens [1] = species: Homo sapiens; assay: Selectivity for human cloned MC5R over human cloned MC1bR
[2] = target: Melanocortin receptor (M4 and M5) (Homo sapiens) (UniProt P32245+P33032); assay: Selectivity for human cloned MC5R over human cloned MC4R; type: protein assay
Melanocortin receptor (M4 and M5) (Homo sapiens), sequence (P32245 whole entry, looked up): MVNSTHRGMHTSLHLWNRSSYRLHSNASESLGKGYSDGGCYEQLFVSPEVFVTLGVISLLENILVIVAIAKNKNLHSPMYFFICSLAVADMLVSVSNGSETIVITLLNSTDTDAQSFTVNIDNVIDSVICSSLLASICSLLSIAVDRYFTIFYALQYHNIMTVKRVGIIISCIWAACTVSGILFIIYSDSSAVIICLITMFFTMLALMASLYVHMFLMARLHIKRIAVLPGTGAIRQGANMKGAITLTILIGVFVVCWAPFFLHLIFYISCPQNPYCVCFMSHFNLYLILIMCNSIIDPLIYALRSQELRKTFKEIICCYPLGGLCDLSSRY
Melanocortin receptor (M4 and M5) (Homo sapiens), sequence (P33032 whole entry, looked up): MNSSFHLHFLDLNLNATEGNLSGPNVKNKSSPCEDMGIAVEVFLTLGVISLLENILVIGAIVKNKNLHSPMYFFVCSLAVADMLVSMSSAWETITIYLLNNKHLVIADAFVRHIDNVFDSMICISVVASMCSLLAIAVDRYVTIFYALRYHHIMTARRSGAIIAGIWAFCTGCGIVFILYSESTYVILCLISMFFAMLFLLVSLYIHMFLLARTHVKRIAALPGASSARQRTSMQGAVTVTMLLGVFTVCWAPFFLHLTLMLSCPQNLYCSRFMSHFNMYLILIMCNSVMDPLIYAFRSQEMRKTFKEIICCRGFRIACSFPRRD

Homo sapiens [3] = species: Homo sapiens; assay: Selectivity for human cloned MC5R over human cloned MC3R
Melanocortin receptor 3 [4] = target: T1, Melanocortin receptor 3 (Homo sapiens, UniProt P41968); assay: Agonist activity at human MC3R expressed in CHO cells assessed as cAMP accumulation at […] relative to [125I]NDPalphaMSH; type: functional, cell-based
T1 sequence (P41968 whole entry): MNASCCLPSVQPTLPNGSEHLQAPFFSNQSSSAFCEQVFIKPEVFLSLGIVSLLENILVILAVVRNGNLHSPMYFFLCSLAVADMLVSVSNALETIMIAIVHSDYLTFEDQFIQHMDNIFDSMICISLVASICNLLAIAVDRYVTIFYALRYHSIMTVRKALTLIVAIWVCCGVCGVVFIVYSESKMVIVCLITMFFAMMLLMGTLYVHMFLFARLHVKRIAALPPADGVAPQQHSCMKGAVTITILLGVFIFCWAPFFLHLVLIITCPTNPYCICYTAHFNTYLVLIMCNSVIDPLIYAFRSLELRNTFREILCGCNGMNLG

Melanocortin receptor 4 [5] = target: T2, Melanocortin receptor 4 (Homo sapiens, UniProt P32245); assay: Agonist activity at human MC4R expressed in CHO cells assessed as cAMP accumulation at 10 uM relative to [125I]NDPalphaMSH; type: functional, cell-based; conditions: filed as partial agonist
T2 sequence (P32245 whole entry): as the sequence (P32245 whole entry, looked up) above

Melanocortin receptor 3 [6] = target: T1, Melanocortin receptor 3; assay: Agonist activity at human MC3R expressed in CHO cells assessed as cAMP accumulation at 5 uM relative to [125I]NDPalphaMSH; type: functional, cell-based
Melanocortin receptor 4 [7] = target: T2, Melanocortin receptor 4; assay: Agonist activity at human MC4R expressed in CHO cells assessed as cAMP accumulation at 5 uM relative to [125I]NDPalphaMSH; type: functional, cell-based; conditions: filed as agonist
Melanocortin receptor 4 [8] = target: T2, Melanocortin receptor 4; assay: Agonist activity at human MC4R expressed in CHO cells assessed as cAMP accumulation at […] relative to [125I]NDPalphaMSH
Melanocortin receptor 3 [9] = target: T1, Melanocortin receptor 3; assay: Agonist activity at human MC3R expressed in CHO cells assessed as cAMP accumulation at 2 uM relative to [125I]NDPalphaMSH; type: functional, cell-based
Melanocortin receptor 4 [10] = target: T2, Melanocortin receptor 4; assay: Agonist activity at human MC4R expressed in CHO cells assessed as cAMP accumulation at 1 uM relative to [125I]NDPalphaMSH; type: functional, cell-based
Melanocortin receptor 4 [11] = target: T2, Melanocortin receptor 4; assay: Agonist activity at human MC4R expressed in CHO cells assessed as cAMP accumulation at […] relative to [125I]NDPalphaMSH; type: functional, cell-based; conditions: filed as partial agonist
Melanocortin receptor 4 [12] = target: T2, Melanocortin receptor 4; assay: Agonist activity at human MC4R expressed in CHO cells assessed as cAMP accumulation at 2 uM relative to [125I]NDPalphaMSH; type: functional, cell-based; conditions: filed as partial agonist
Melanocortin receptor 3 [13] = target: T1, Melanocortin receptor 3; assay: Agonist activity at human MC3R expressed in CHO cells assessed as cAMP accumulation at 1 uM relative to [125I]NDPalphaMSH; type: functional, cell-based
[14] = target: T3, Melanocyte-stimulating hormone receptor (Homo sapiens, UniProt Q01726); assay: Agonist activity at human melanocortin receptor 1b expressed in CHO cells assessed as cAMP accumulation relative to [125I]NDPalphaMSH; type: functional, cell-based
Target sequence in this assay (Q01726 whole entry, looked up): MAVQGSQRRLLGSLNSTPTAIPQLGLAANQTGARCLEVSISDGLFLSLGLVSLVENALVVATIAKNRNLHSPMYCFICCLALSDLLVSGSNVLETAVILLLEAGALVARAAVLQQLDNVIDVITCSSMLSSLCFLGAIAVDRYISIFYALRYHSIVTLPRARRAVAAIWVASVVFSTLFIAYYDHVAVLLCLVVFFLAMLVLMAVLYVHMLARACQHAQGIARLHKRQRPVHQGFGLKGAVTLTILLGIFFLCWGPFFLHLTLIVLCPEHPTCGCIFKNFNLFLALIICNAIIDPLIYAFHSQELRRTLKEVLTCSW

Melanocortin receptor 3 [15] = target: T1, Melanocortin receptor 3; assay: Displacement of [125I]NDPalphaMSH from human cloned MC3R expressed in CHO cells; type: cell-based; conditions: cho
Melanocortin receptor 3 [16] = target: T1, Melanocortin receptor 3; assay: Agonist activity at human MC3R expressed in CHO cells assessed as cAMP accumulation; type: functional, cell-based; conditions: cho
Outline: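 Dissociated CHO cells were spun 5 min and resuspended in Earle's balanced salt solution with 10 mM HEPES pH 7.5, 5 mM MgCl2, 1 mM glutamine and 1 mg/mL BSA. They were incubated 40 min at room temperature with compound (0.003–5000 nM) plus 0.6 mM IBMX, then lysed with 0.1 M HCl. cAMP was measured by Flashplate cAMP assay.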

[17] = target: T3, Melanocyte-stimulating hormone receptor; assay: Agonist activity at human melanocortin receptor 1b expressed in CHO cells assessed as cAMP accumulation at 1 uM relative to [125I]NDPalphaMSH; type: functional, cell-based
Target sequence in this assay (Q01726 whole entry, looked up): as above

Melanocortin receptor 4 [18] = target: T2, Melanocortin receptor 4; assay: Inhibition of human cloned MC4R expressed in CHO cells at 2 uM relative to [125I]NDPalphaMSH; type: cell-based
[19] = target: T3, Melanocyte-stimulating hormone receptor; assay: Displacement of [125I]NDPalphaMSH from human cloned melanocortin receptor 1b expressed in CHO cells; type: cell-based; conditions: cho
Target sequence in this assay (Q01726 whole entry): as the sequence (Q01726 whole entry, looked up) above

Melanocortin receptor 5 [20] = target: T4, Melanocortin receptor 5 (Homo sapiens, UniProt P33032); assay: Agonist activity at human MC5R expressed in CHO cells assessed as cAMP accumulation; type: functional, cell-based; conditions: cho
T4 sequence (P33032 whole entry): as the sequence (P33032 whole entry, looked up) above

Melanocortin receptor 5 [21] = target: T4, Melanocortin receptor 5; assay: Displacement of [125I]NDPalphaMSH from human cloned MC5R expressed in CHO cells; type: cell-based; conditions: cho

For CCCC[C@H](NC(C)=O)C(=O)N[C@H]1CC(=O)NCCCC[C@@H](C(N)=O)NC(=O)[C@H](Cc2c[nH]c3ccccc23)NC(=O)[C@@H]2CCCN2C(=O)[C@H](Cc2ccc(-c3ccccc3)cc2)NC(=O)[C@@H]2CCCN2C1=O, which Ratio IC50 (Homo sapiens [1]) is on record?
The Ratio IC50 was 720.

What about the Ratio IC50 [2] of the same compound?
The Ratio IC50 was 340.

What about the Ratio IC50 (Homo sapiens [3]) of the same compound?
Its Ratio IC50 is 217.

What about the Activity (Melanocortin receptor 3 [4]) of the same compound?
The Activity was 2%.

What about the Activity (Melanocortin receptor 4 [5]) of the same compound?
Its Activity is 40%.

With CCCC[C@H](NC(C)=O)C(=O)N[C@H]1CC(=O)NCCCC[C@@H](C(N)=O)NC(=O)[C@H](Cc2c[nH]c3ccccc23)NC(=O)[C@@H]2CCCN2C(=O)[C@H](Cc2ccc(-c3ccccc3)cc2)NC(=O)[C@@H]2CC3CCCCC3N2C1=O (some centres not stated) as the compound, how does the Ratio IC50 (Homo sapiens [1]) read?
The Ratio IC50 was 780.

What about the Ratio IC50 [2] of the same compound?
Its Ratio IC50 is 470.

And the Ratio IC50 (Homo sapiens [3])?
Its Ratio IC50 is 440.

What about the Activity (Melanocortin receptor 3 [6]) of the same compound?
Its Activity is 1%.

What about the Activity (Melanocortin receptor 4 [7]) of the same compound?
Its Activity is 97%.

What does the source list for CCCC[C@H](NC(C)=O)C(=O)N[C@H]1CC(=O)NCCCC[C@@H](C(N)=O)NC(=O)[C@H](Cc2c[nH]c3ccccc23)NC(=O)[C@@H]2CCCCN2C(=O)[C@H](Cc2ccc(-c3ccccc3)cc2)NC(=O)[C@@H]2Cc3ccccc3CN2C1=O?
Ratio IC50 (Homo sapiens [1]): 260; Ratio IC50 [2]: 260; Ratio IC50 (Homo sapiens [3]): 1440; Activity (Melanocortin receptor 4 [8]): 0%; Activity (Melanocortin receptor 3 [4]): 10%

Which results are given for CCCC[C@H](NC(C)=O)C(=O)N[C@H]1CC(=O)NCCCC[C@@H](C(N)=O)NC(=O)[C@H](Cc2c[nH]c3ccccc23)NC(=O)[C@@H]2CCCCN2C(=O)[C@H](Cc2ccc(-c3ccccc3)cc2)NC(=O)[C@@H]2CCCN2C1=O?
Ratio IC50 (Homo sapiens [1]): 430; Ratio IC50 [2]: 1060; Ratio IC50 (Homo sapiens [3]): 1800; Activity (Melanocortin receptor 3 [9]): 8%; Activity (Melanocortin receptor 4 [10]): 9%

How did the Ratio IC50 (Homo sapiens [1]) turn out when CCCC[C@H](NC(C)=O)C(=O)N[C@H]1CC(=O)NCCCC[C@@H](C(N)=O)NC(=O)[C@H](Cc2c[nH]c3ccccc23)NC(=O)[C@@H]2CCCCN2C(=O)[C@H](Cc2ccc(-c3ccccc3)cc2)NC(=O)[C@H](Cc2c[nH]cn2)NC1=O was run?
The Ratio IC50 was 8.

What about the Ratio IC50 [2] of the same compound?
The Ratio IC50 was 790.

What about the Ratio IC50 (Homo sapiens [3]) of the same compound?
The Ratio IC50 was 1940.

What about the Activity (Melanocortin receptor 4 [11]) of the same compound?
The Activity was 41%.

With CCCC[C@H](NC(C)=O)C(=O)N[C@H]1CC(=O)NCCCC[C@@H](C(N)=O)NC(=O)[C@H](Cc2c[nH]c3ccccc23)NC(=O)[C@@H]2CCCCN2C(=O)[C@H](Cc2ccc(-c3ccccc3)cc2)NC(=O)[C@@H]2CC3CCCCC3N2C1=O (some centres not stated) as the compound, how does the Ratio IC50 (Homo sapiens [1]) read?
Its Ratio IC50 is greater than 5000.

What about the Ratio IC50 [2] of the same compound?
The Ratio IC50 was greater than 5000.

And the Ratio IC50 (Homo sapiens [3])?
Its Ratio IC50 is greater than 5000.

And the Activity (Melanocortin receptor 4 [12])?
Its Activity is 40%.

What about the Activity (Melanocortin receptor 3 [9]) of the same compound?
Its Activity is 5%.

Which Ratio IC50 (Homo sapiens [1]) does the source give for CCCC[C@H](NC(C)=O)C(=O)N[C@H]1CC(=O)NCCCC[C@@H](C(N)=O)NC(=O)[C@H](Cc2c[nH]c3ccccc23)NC(=O)[C@@H]2CCCCN2C(=O)[C@H](Cc2ccc(-c3ccccc3)cc2)NC(=O)[C@H](C(C)C)NC1=O here?
Its Ratio IC50 is 670.

And the Activity (Melanocortin receptor 3 [13])?
Its Activity is 3%.

What about the Activity (Melanocortin receptor 4 [10]; filed as agonist) of the same compound?
Its Activity is 77%.

And the Activity [14]?
Its Activity is 33%.

How did the Ratio IC50 (Homo sapiens [1]) turn out when CCCC[C@H](NC(C)=O)C(=O)N[C@H]1CC(=O)NCCCC[C@@H](C(N)=O)NC(=O)[C@H](Cc2c[nH]c3ccccc23)NC(=O)[C@@H]2CCCCN2C(=O)[C@H](CC2CCC(C3CCCCC3)CC2)NC(=O)[C@H]2CC3CCCCC3N2C1=O (some centres not stated) (Ac-[Nle]D[X3][X4][Pip]WK-NH2; lactam 2-7) was run?
The Ratio IC50 was 1.8.

What about the IC50 (Melanocortin receptor 3 [15]) of the same compound?
Its IC50 is greater than 1000 nM.

And the EC50 (Melanocortin receptor 3 [16])?
The EC50 was greater than 500 nM.

And the Activity [17]?
The Activity was 13%.

What about the inhibition (Melanocortin receptor 4 [18]) of the same compound?
Its inhibition is 25%.

And the IC50 [19]?
The IC50 was 1300 nM (antagonist).

And the Activity (Melanocortin receptor 4 [10]; filed as partial agonist)?
The Activity was 39%.

What about the EC50 (Melanocortin receptor 5 [20]) of the same compound?
The EC50 was greater than 500 nM.

And the IC50 (Melanocortin receptor 5 [21])?
The IC50 was 700 nM (antagonist).
